Structures can show the parent of a compound that is named as a salt. Where two headings read alike, the source gives them in different places.
Legend:
[1] = system: 60 common human cancer cell lines (NCI-60); assay: NCI-60 five-dose screen, mean-graph midpoint; assay type: cell-based
Method in brief: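 NCI-DTP screen across 60 human cancer cell lines. One-dose prescreen at 10 μM; compounds passing the cutoff went to five concentrations, 100 μM to 10 nM. GI50 per cell line interpolated from five-dose data.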

[2] = molecular target: T1, Human recombinant Top1 (Homo sapiens, UniProt P11387); settings: graded relative to 1 μM camptothecin; cited from earlier work
T1 sequence (P11387 1-765): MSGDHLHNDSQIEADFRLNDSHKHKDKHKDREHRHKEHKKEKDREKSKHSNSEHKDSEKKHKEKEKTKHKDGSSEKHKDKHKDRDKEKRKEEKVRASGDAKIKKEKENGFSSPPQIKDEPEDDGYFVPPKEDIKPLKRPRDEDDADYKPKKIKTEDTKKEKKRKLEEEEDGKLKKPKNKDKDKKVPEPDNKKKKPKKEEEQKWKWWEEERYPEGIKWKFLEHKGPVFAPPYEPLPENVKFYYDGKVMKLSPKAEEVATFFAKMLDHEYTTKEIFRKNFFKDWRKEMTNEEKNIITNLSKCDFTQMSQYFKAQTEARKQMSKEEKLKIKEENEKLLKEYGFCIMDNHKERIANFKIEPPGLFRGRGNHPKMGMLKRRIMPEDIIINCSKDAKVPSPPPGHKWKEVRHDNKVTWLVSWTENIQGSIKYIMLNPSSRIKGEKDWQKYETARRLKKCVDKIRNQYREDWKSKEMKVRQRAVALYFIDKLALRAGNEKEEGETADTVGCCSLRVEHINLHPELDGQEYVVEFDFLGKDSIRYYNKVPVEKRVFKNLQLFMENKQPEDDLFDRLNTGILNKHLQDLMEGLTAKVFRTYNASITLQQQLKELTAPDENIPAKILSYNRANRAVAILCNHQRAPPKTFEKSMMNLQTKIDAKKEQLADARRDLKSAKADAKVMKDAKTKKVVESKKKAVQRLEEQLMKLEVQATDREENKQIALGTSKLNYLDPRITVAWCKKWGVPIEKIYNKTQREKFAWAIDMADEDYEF

[3] = system: lung HOP-62; settings: read-out: cytotoxicity (GI50 in μM) lung HOP-62; cited from earlier work
[4] = system: melanoma UACC-62; settings: read-out: cytotoxicity (GI50 in μM) melanoma UACC-62; cited from earlier work
[5] = system: ovarian OVACAR-3; settings: read-out: cytotoxicity (GI50 in μM) ovarian OVACAR-3; cited from earlier work
[6] = system: prostate DU-145; settings: read-out: cytotoxicity (GI50 in μM) prostate DU-145; cited from earlier work
[7] = molecular target: recombinant TDP1 (Homo sapiens, UniProt Q9NUW8); assay: Gel-based assay measuring the inhibition of recombinant TDP1; assay type: biochemical; settings: for IC50: read-out: TDP1 inhibition, semiquantitative IC50 scale
Chain of recombinant TDP1 (Q9NUW8 whole entry): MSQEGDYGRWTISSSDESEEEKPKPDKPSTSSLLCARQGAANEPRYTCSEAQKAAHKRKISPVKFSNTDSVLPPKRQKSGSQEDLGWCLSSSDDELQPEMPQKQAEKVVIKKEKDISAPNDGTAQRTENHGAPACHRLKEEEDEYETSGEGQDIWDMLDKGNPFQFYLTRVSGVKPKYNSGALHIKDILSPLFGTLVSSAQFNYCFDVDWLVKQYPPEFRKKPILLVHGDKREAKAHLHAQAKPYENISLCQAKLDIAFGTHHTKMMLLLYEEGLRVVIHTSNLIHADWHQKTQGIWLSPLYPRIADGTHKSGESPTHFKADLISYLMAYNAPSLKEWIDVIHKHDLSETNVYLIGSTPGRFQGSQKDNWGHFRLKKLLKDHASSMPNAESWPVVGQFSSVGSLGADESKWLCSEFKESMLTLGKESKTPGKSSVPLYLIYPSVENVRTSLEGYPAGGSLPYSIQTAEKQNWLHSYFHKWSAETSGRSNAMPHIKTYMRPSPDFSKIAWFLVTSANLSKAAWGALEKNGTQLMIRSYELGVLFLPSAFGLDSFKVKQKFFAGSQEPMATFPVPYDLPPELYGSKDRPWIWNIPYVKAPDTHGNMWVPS

[8] = molecular target: T1, Human recombinant Top1; assay: Top1-mediated DNA cleavage assay; assay type: biochemical; settings: graded relative to 1 μM camptothecin
[9] = system: 60 common human cancer cell lines (NCI-60); settings: cited from earlier work
[10] = system: colon HCT-116; settings: read-out: cytotoxicity (GI50 in μM) colon HCT-116; cited from earlier work
[11] = system: CNS SF-539; settings: read-out: cytotoxicity (GI50 in μM) CNS SF-539; cited from earlier work
[12] = system: renal SN12C; settings: read-out: cytotoxicity (GI50 in μM) renal SN12C; cited from earlier work
[13] = system: breast MCF7; settings: read-out: cytotoxicity (GI50 in μM) breast MCF7; cited from earlier work
[14] = Homo sapiens, 60 cell, read-out: MGM
[15] = read-out: MGM values, range over the named series
[16] = read-out: MGM values, range over the named compounds

COc1cc2c(cc1O)-c1c(c3ccc([N+](=O)[O-])cc3c(=O)n1CCCN1CCOCC1)C2=O [Compound 32, 8-Hydroxy-9-methoxy-6-(3-morpholinopropyl)-3-nitro-5H-indeno[1,2-c]isoquinoline-5,11(6H)-dione Hydrobromide]
GI50 [1, 14]: 200 nM

COc1cc2c(cc1O)C(=O)c1c-2n(CCCN2CCOCC2)c(=O)c2cc([N+](=O)[O-])ccc12 [Compound 21, 9-Hydroxy-8-methoxy-6-(3-morpholinopropyl)-3-nitro-5H-indeno[1,2-c]isoquinoline-5,11(6H)-dione Hydrobromide]
GI50 [1, 15]: 16 to 21 nM

O=C1c2ccc(O)cc2-c2c1c1ccc([N+](=O)[O-])cc1c(=O)n2CCCn1ccnc1 [Compound 59, 6-(3-(1H-Imidazol-1-yl)propyl)-8-hydroxy-3-nitro-5H-indeno[1,2-c]isoquinoline-5,11(6H)-dione Hydrobromide]
GI50 [1, 15]: 56 to 407 nM

COc1cc2c(cc1O)C(=O)c1c-2n(CCCn2ccnc2)c(=O)c2cc([N+](=O)[O-])ccc12 [Compound 23, 6-(3-(1H-Imidazol-1-yl)propyl)-9-hydroxy-8-methoxy-3-nitro-5H-indeno[1,2-c]isoquinoline-5,11(6H)-dione Hydrobromide]
GI50 [1, 15]: 16 to 21 nM

COc1cccc2c1-c1c(c3ccc([N+](=O)[O-])cc3c(=O)n1CCCN)C2=O [Compound 4]
Top1 cleavage [2]: ++++ | GI50 [3]: 1.1 µM | GI50 [4]: 2.3 µM | GI50 [5]: 2.3 µM | GI50 [6]: 1.1 µM

O=C1c2ccccc2-c2c1c1ccccc1c(=O)n2CCCNCCCNCCCn1c2c(c3ccccc3c1=O)C(=O)c1ccccc1-2 [Compound 72]
IC50 [7]: 1 to 12 µM

Br.COc1cc2c(cc1O)-c1c(c3ccc([N+](=O)[O-])cc3c(=O)n1CCCn1ccnc1)C2=O [Compound 34, 6-(3-(1H-Imidazol-1-yl)propyl)-8-hydroxy-9-methoxy-3-nitro-5H-indeno[1,2-c]isoquinoline-5,11(6H)-dione Hydrobromide]
Top1 cleavage [8]: ++(+) | IC50 [7]: 12 to 37 µM | GI50 [1, 14]: 740 nM

O=C1c2c(O)cccc2-c2c1c1ccc([N+](=O)[O-])cc1c(=O)n2CCCn1ccnc1 [Compound 60, 6-(3-(1H-Imidazol-1-yl)propyl)-10-hydroxy-3-nitro-5H-indeno-[1,2-c]isoquinoline-5,11(6H)-dione Hydrobromide]
GI50 [1, 15]: 234 to 3550 nM

Br.NCCCn1c2c(c3ccc([N+](=O)[O-])cc3c1=O)C(=O)c1cc(O)ccc1-2 [Compound 71, 6-(3-Aminopropyl)-9-hydroxy-3-nitro-5H-indeno[1,2-c]-isoquinoline-5,11(6H)-dione Hydrobromide]
Top1 cleavage [8]: ++++ | TDP1 inhibitory activity (in words) [7]: TDP1 inhibitors | IC50 [7]: 37 to 111 µM | GI50 [1, 14]: 120 nM

COc1cc2c(cc1O)C(=O)c1c-2n(CCCn2ccnc2)c(=O)c2cc(OC)c(OC)cc12 [Compound 11]
GI50 [9, 16]: 55 to 87 nM | GI50 [3]: < 0.01 µM | GI50 [10]: < 0.01 µM | GI50 [11]: < 0.01 µM | GI50 [4]: < 0.01 µM | GI50 [5]: 0.02 µM | GI50 [12]: < 0.01 µM | GI50 [6]: < 0.01 µM | GI50 [13]: < 0.01 µM

Br.O=C1c2ccc(O)cc2-c2c1c1ccc([N+](=O)[O-])cc1c(=O)n2CCCN1CCOCC1 [Compound 55, 8-(Hydroxy)-6-(3-morpholinopropyl)-3-nitro-5H-indeno[1,2-c]-isoquinoline-5,11(6H)-dione]
Top1 cleavage [8]: ++++ | GI50 [1, 15]: 56 to 407 nM

Br.COc1cc2c(cc1O)C(=O)c1c-2n(CCCN)c(=O)c2cc([N+](=O)[O-])ccc12 [Compound 25, 6-(3-Aminopropyl)-9-hydroxy-8-methoxy-3-nitro-5H-indeno[1,2-c]isoquinoline-5,11(6H)-dione Hydrobromide]
TDP1 inhibitory activity (in words) [7]: TDP1 inhibitors | IC50 [7]: 12 to 37 µM | GI50 [1, 15]: 16 to 21 nM

COc1cc2c(cc1O)-c1c(c3cc(OC)c(OC)cc3c(=O)n1CCCn1ccnc1)C2=O [Compound 9]
Top1 cleavage [2]: ++(+) | GI50 ([9]; read-out: MGM, average GI50 across 60 cell lines): 42000 ± 7000 nM | GI50 [3]: > 100 µM | GI50 [10]: > 100 µM | GI50 [4]: 0.33 µM | GI50 [5]: > 100 µM | GI50 [6]: > 100 µM | GI50 [13]: 0.05 µM

COc1ccc2c(c1)C(=O)c1c-2n(CCCN)c(=O)c2cc([N+](=O)[O-])ccc12 [Compound 5]
Top1 cleavage [2]: +++++ | GI50 [3]: < 0.01 µM | GI50 [10]: < 0.01 µM | GI50 [11]: < 0.01 µM | GI50 [4]: < 0.01 µM | GI50 [12]: < 0.01 µM

O=C1c2cccc(O)c2-c2c1c1ccc([N+](=O)[O-])cc1c(=O)n2CCCn1ccnc1 [Compound 44, 6-(3-(1H-Imidazol-1-yl)propyl)-7-hydroxy-3-nitro-5H-indeno[1,2-c]isoquinoline-5,11(6H)-dione]
Top1 cleavage [8]: +++ (75–95% activity)

Br.NCCCn1c2c(c3ccc([N+](=O)[O-])cc3c1=O)C(=O)c1ccc(O)cc1-2 [Compound 63, 6-(3-Aminopropyl)-8-hydroxy-3-nitro-5H-indeno[1,2-c]-isoquinoline-5,11(6H)-dione Hydrobromide]
TDP1 inhibitory activity (in words) [7]: TDP1 inhibitors | IC50 [7]: 1 to 12 µM | GI50 [1, 14]: 410 ± 1000 nM | GI50 [1, 15]: 56 to 407 nM

Cl.NCCCn1c2c(c3ccc([N+](=O)[O-])cc3c1=O)C(=O)c1cccc(O)c1-2 [Compound 45, 6-(3-Aminopropyl)-7-hydroxy-3-nitro-5H-indeno[1,2-c]-isoquinoline-5,11(6H)-dione Hydrochloride]
Top1 cleavage [8]: ++ (50–75% activity) | TDP1 inhibitory activity (in words) [7]: TDP1 inhibitors | IC50 [7]: 12 to 37 µM

COc1cc2c(cc1O)C(=O)c1c-2n(CCCN2CCOCC2)c(=O)c2cc(OC)c(OC)cc12 [Compound 10]
Top1 cleavage [2]: +++++ | GI50 [9, 16]: 55 to 87 nM | GI50 [3]: 0.02 µM | GI50 [10]: 0.03 µM | GI50 [11]: 0.02 µM | GI50 [4]: 0.02 µM | GI50 [5]: 0.03 µM | GI50 [12]: 0.02 µM | GI50 [6]: 0.02 µM | GI50 [13]: 0.02 µM

Br.O=C1c2cc(O)ccc2-c2c1c1ccc([N+](=O)[O-])cc1c(=O)n2CCCN1CCOCC1 [Compound 69, 9-Hydroxy-6-(3-morpholinopropyl)-3-nitro-5H-indeno[1,2-c]-isoquinoline-5,11(6H)-dione Hydrobromide]
Top1 cleavage [8]: +++++

O=C1c2c(O)cccc2-c2c1c1ccc([N+](=O)[O-])cc1c(=O)n2CCCN1CCOCC1 [Compound 56, 10-(Hydroxy)-6-(3-morpholinopropyl)-3-nitro-5H-indeno[1,2-c]-isoquinoline-5,11(6H)-dione]
GI50 [1, 14]: 3500 nM | GI50 [1, 15]: 234 to 3550 nM

Br.COc1cc2c(cc1O)-c1c(c3ccc([N+](=O)[O-])cc3c(=O)n1CCCN)C2=O [Compound 36, 6-(3-Aminopropyl)-8-hydroxy-9-methoxy-3-nitro-5H-indeno[1,2-c]isoquinoline-5,11(6H)-dione Hydrobromide]
TDP1 inhibitory activity (in words) [7]: TDP1 inhibitors | IC50 [7]: 12 to 37 µM

Br.NCCCn1c2c(c3ccc([N+](=O)[O-])cc3c1=O)C(=O)c1c(O)cccc1-2 [Compound 64, 6-(3-Amino-propyl)-10-hydroxy-3-nitro-5H-indeno[1,2-c]isoquinoline-5,11(6H)-dione Hydrobromide]
TDP1 inhibitory activity (in words) [7]: TDP1 inhibitors | IC50 [7]: 12 to 37 µM | GI50 [1, 14]: 2000 nM | GI50 [1, 15]: 234 to 3550 nM

O=C1c2cccc(O)c2-c2c1c1ccc([N+](=O)[O-])cc1c(=O)n2CCCN1CCOCC1 [Compound 43, 7-Hydroxy-6-(3-morpholinopropyl)-3-nitro-5H-indeno[1,2-c]-isoquinoline-5,11(6H)-dione]
Top1 cleavage [8]: ++ (50–75% activity)

Reference: paper PMC7747014 (Journal of medicinal chemistry, 2015)
